The values that follow come from PMC2114617 (The Journal of Cell Biology, 1986).

One experiment deals with B16-F10 melanoma cells. Briefly: Inhibition of B16-F10 melanoma cell spreading on fibronectin. The experiment is classed as cell-based, murine. As to conditions: data not shown. An outline of the steps: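 Wells coated 60 min at room temperature with human plasma fibronectin (4 μg/ml) in PBS+, then blocked 30 min with heat-denatured BSA. Test peptide in PBS+ was added, with or without 5 μg/ml mAb333. Cells were fixed and %-spread scored by phase contrast (300 cells/well).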
Take Arg- Asp [RD]: the “Inhibition of B16-F10 spreading on fibronectin at concentrations up to 1 mg/ml” value is “completely inactive”.
Regarding Arg-Gly-Pro-Phe-Pro-lle [RGPFPI], the “Inhibition of B16-F10 spreading on fibronectin at concentrations up to 1 mg/ml” value is “completely inactive”.
The same measure, in the same setting: next, Gly-His-Lys [GHK]: “completely inactive”; Thr-Lys-Pro- Arg [TKPR]: “completely inactive”.
Same read-out and setting: for heparin the value was “no detectable effect”; for “insulin A chain: Insulin A chain from Sigma Chemical Co., peptide unrelated to RGDS”, “completely inactive”.

Another experiment relates to BHK fibroblasts. Kind of experiment: Spreading of BHK fibroblasts on fibronectin or its tryptic fragments. The experiment is classed as cell-based, hamster. As to conditions: substrate-coated protein. An outline of the steps:
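Wells were coated 60 min at room temperature with human plasma fibronectin or its purified tryptic fragments (90-98% pure), with coating levels expressed in nM. Wells were blocked with heat-denatured BSA.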
As to fibronectin, the “Spreading of BHK cells on fibronectin and fragments” value is listed as “spread equally well”.

In the next experiment the test system is B16-F10 melanoma cells. Kind of experiment: Inhibition of B16-F10 melanoma cell spreading on CS5. The experiment is classed as cell-based, murine. As to conditions: CS5 substrate; data not shown.
Take GRGD: the “Inhibition of B16-F10 spreading on CS5” value was “highly inhibitory”.
Regarding SDGR, the “Inhibition of B16-F10 spreading on CS5” value is reported as “more active than GRGDS”.
